Source: ChEMBL document CHEMBL1124476, “1-(2-aminoethyl)-6-aryl-4H- [1,2,4]triazolo[4,3-a][1,4]benzodiazepines with diuretic and natriuretic activity” (J Med Chem, 1989)

How the values were obtained:
[1] = Diuretic activity at 40 mg/kg (screening dose-61.6 umol/kg) in […] in a one stage experiment; T/C = urine vol of treated rats / urine vol of control rats; format: functional
Outline: (§1)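 40 mg/kg given by gavage in 25 mL/kg 0.9% saline with 0.5% (carboxymethyl)cellulose. Four rats per agent, two per metabolism cage; 20 controls; 5 h urine. T/C = treated/control urine volume. Stage-1 T/C of 1.66 or more leads to stage 2; product T/C1·T/C2 of 3.34 or more counts as active.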

Rattus norvegicus [2] = species: Rattus norvegicus; assay: […]; format: ADME, organism-based, Urine; parameters: dose 10 mg/kg, route oral; details: in vivo, po, 10 mg/kg
Outline: (§2)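 Male Sprague-Dawley rats, about 160 g, fasted 24 h and water withheld 1 1/2 h beforehand; food and water withheld during the test. Dosing by gavage with 25 mL/kg 0.9% saline containing 0.5% (carboxymethyl)cellulose, agent dissolved or suspended. Three cages of two rats each per dose, held in metabolism cages. Urine collected over 5 h. Volume given in mL, Na+ in mequiv. Significance versus control at P < 0.05.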

Rattus norvegicus [3] = species: Rattus norvegicus; assay: […]; format: ADME, organism-based, Urine; parameters: dose 100 mg/kg, route oral; details: in vivo, po, 100 mg/kg; outline: as §2
Rattus norvegicus [4] = species: Rattus norvegicus; assay: […]; format: ADME, organism-based, Urine; parameters: dose 3 mg/kg, route oral; details: in vivo, po, 3 mg/kg; outline: as §2
Rattus norvegicus [5] = species: Rattus norvegicus; assay: […]; format: ADME, organism-based, Urine; parameters: dose 0.3 mg/kg, route oral; details: in vivo, po, 0.3 mg/kg
Outline: (§3)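 Dose-response test in male Sprague-Dawley rats of about 160 g, fasted 24 h, with water withheld 1½ h before and during the test. Each rat got a single gavage of 25 mL/kg 0.9% saline with 0.5% carboxymethylcellulose carrying the agent (0.3–100 mg/kg range). Rats were housed two per metabolism cage, and urine was collected for 5 h. Mean urine volume (mL) was compared with controls (P < 0.05).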

Rattus norvegicus [6] = species: Rattus norvegicus; assay: […]; format: ADME, organism-based, Urine; parameters: dose 1 mg/kg, route oral; details: in vivo, po, 1 mg/kg; outline: as §3
Rattus norvegicus [7] = assay: Mean excretion of potassium in conscious rats at a dose of 10 mg/kg given orally; format: ADME, organism-based; parameters: dose 10 mg/kg, route oral; details: in vivo, po
Outline: (§4)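 Secondary dose-response in male Sprague-Dawley rats (~160 g), fasted and hydrated as in the primary screen. Oral gavage at 0.3-100 mg/kg in 25 mL/kg saline/0.5% CMC, three cages of two rats per dose. Urine collected 5 h; Na, K, Cl, HCO3 measured. Values are mean excretion (mequiv), compared with controls at P < 0.05.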

Rattus norvegicus [8] = assay: Mean excretion of potassium in conscious rats at a dose of 100 mg/kg given orally; format: ADME, organism-based; parameters: dose 100 mg/kg, route oral; details: in vivo, po; outline: as §4
Rattus norvegicus [9] = assay: Mean excretion of potassium in conscious rats at a dose of 3.0 mg/kg given orally; format: ADME, organism-based; parameters: dose 3 mg/kg, route oral; details: in vivo, po; outline: as §4
Rattus norvegicus [10] = assay: Mean excretion of potassium in conscious rats at a dose of 30 mg/kg given orally; format: ADME, organism-based; parameters: dose 30 mg/kg, route oral; details: in vivo, po; outline: as §4
Rattus norvegicus [11] = assay: Mean excretion of sodium in conscious rats at a dose of 0.3 mg/kg given orally; format: ADME, organism-based; parameters: dose 0.3 mg/kg, route oral; details: in vivo, po; outline: as §2
Rattus norvegicus [12] = assay: Mean excretion of […] in conscious rats at a dose of 1.0 mg/kg given orally; format: ADME, organism-based; parameters: dose 1 mg/kg, route oral; details: in vivo, po; outline: as §2
Rattus norvegicus [13] = assay: Mean excretion of sodium in conscious rats at a dose of 10 mg/kg given orally; format: ADME, organism-based; parameters: dose 10 mg/kg, route oral; details: in vivo, po; outline: as §2
Rattus norvegicus [14] = assay: Mean excretion of sodium in conscious rats at a dose of 100 mg/kg given orally; format: ADME, organism-based; parameters: dose 100 mg/kg, route oral; details: in vivo, po; outline: as §2
Rattus norvegicus [15] = assay: Mean excretion of sodium in conscious rats at a dose of 3.0 mg/kg given orally; format: ADME, organism-based; parameters: dose 3 mg/kg, route oral; details: in vivo, po; outline: as §2
Rattus norvegicus [16] = assay: Mean excretion of sodium in conscious rats at a dose of 30 mg/kg given orally; format: ADME, organism-based; parameters: dose 30 mg/kg, route oral; details: in vivo, po; outline: as §2
Rattus norvegicus [17] = assay: Mean excretion of chloride in conscious rats at a dose of 1.0 mg/kg given orally; format: ADME, organism-based; parameters: dose 1 mg/kg, route oral; details: in vivo, po; outline: as §4
Rattus norvegicus [18] = assay: Mean excretion of chloride in conscious rats at a dose of 10 mg/kg given orally; format: ADME, organism-based; parameters: dose 10 mg/kg, route oral; details: in vivo, po; outline: as §4
Rattus norvegicus [19] = assay: Mean excretion of chloride in conscious rats at a dose of 100 mg/kg given orally; format: ADME, organism-based; parameters: dose 100 mg/kg, route oral; details: in vivo, po; outline: as §4
Rattus norvegicus [20] = assay: Mean excretion of chloride in conscious rats at a dose of 30 mg/kg given orally; format: ADME, organism-based; parameters: dose 30 mg/kg, route oral; details: in vivo, po; outline: as §4
Rattus norvegicus [21] = assay: Mean excretion of chloride in conscious rats at a dose of 3.0 mg/kg given orally; format: ADME, organism-based; parameters: dose 3 mg/kg, route oral; details: in vivo, po; outline: as §4
Rattus norvegicus [22] = assay: Mean excretion of Cl- in conscious rats at a dose of 0.3 mg/kg given orally; format: ADME, organism-based, Urine; parameters: dose 0.3 mg/kg, route oral; details: in vivo, po; outline: as §3
Rattus norvegicus [23] = assay: Mean excretion of potassium in conscious rats at a dose of 1.0 mg/kg given orally; format: ADME, organism-based; parameters: dose 1 mg/kg, route oral; details: in vivo, po; outline: as §4
Rattus norvegicus [24] = assay: Mean excretion of potassium in conscious rats at a dose of 0.3 mg/kg given orally; format: ADME, organism-based; parameters: dose 0.3 mg/kg, route oral; details: in vivo, po; outline: as §4
[25] = Diuretic activity at 40 mg/kg (screening dose-88.2 uM/Kg) in […] in a two stage experiment; T/C1.2 = urine vol of treated rats / urine vol of control rats; format: functional; outline: as §1
[26] = Diuretic activity at 40 mg/kg (screening dose 88.2 umol/kg) in […] in a one stage experiment; T/C = urine vol of treated rats / urine vol of control rats; format: functional; outline: as §1
Rattus norvegicus [27] = species: Rattus norvegicus; assay: […]; format: ADME, organism-based, Urine; parameters: dose 30 mg/kg, route oral; details: in vivo, po, 30 mg/kg; outline: as §2
[28] = Diuretic activity at 40 mg/kg (screening dose-82.2 umol/kg) in […] in a two stage experiment; T/C1.2 = urine vol of treated rats / urine vol of control rats; format: functional; outline: as §1
[29] = Diuretic activity at 40 mg/kg (screening dose-82.2 umol/kg) in […] in a one stage experiment; T/C = urine vol of treated rats / urine vol of control rats; format: functional; outline: as §1
[30] = Diuretic activity at 40 mg/kg (screening dose-100.8 umol/kg) in […] in a one stage experiment; T/C = urine vol of treated rats / urine vol of control rats; format: functional; outline: as §1

Clc1ccc2c(c1)C(c1ccccc1)=NCc1nnc(C(CN3CCN(c4ccccc4)CC3)c3ccccc3)n1-2.O=C(O)C(=O)O (centres undefined)
T/C 1 [1]: 0.95

CSc1ccc2c(c1)C(c1ccccc1)=NCc1nnc(C(CN(C)C)c3ccccc3)n1-2 (centres undefined)
Mean urine volume (Rattus norvegicus [2]): 6.83 mL
Mean urine volume (Rattus norvegicus [3]): 14.14 mL
Mean urine volume (Rattus norvegicus [4]): 5.2 mL
Mean urine volume (Rattus norvegicus [5]): 3.92 mL
Mean urine volume (Rattus norvegicus [6]): 5.12 mL
Mean excretion of K+ (Rattus norvegicus [7]): 0.23 m equiv
Mean excretion of K+ (Rattus norvegicus [8]): 0.28 m equiv
Mean excretion of K+ (Rattus norvegicus [9]): 0.36 m equiv
Mean excretion of K+ (Rattus norvegicus [10]): 0.25 m equiv
Mean excretion of Na+ (Rattus norvegicus [11]): 0.88 m equiv
Mean excretion of Na+ (Rattus norvegicus [12]): 0.94 m equiv
Mean excretion of Na+ (Rattus norvegicus [13]): 1.39 m equiv
Mean excretion of Na+ (Rattus norvegicus [14]): 2.52 m equiv
Mean excretion of Na+ (Rattus norvegicus [15]): 0.91 m equiv
Mean excretion of Na+ (Rattus norvegicus [16]): 1.87 m equiv
Mean excretion of Cl- (Rattus norvegicus [17]): 0.89 m equiv
Mean excretion of Cl- (Rattus norvegicus [18]): 1.28 m equiv
Mean excretion of Cl- (Rattus norvegicus [19]): 2.17 m equiv
Mean excretion of Cl- (Rattus norvegicus [20]): 1.69 m equiv
Mean excretion of Cl- (Rattus norvegicus [21]): 0.9 m equiv
Mean excretion of Cl- (Rattus norvegicus [22]): 0.76 m equiv
Mean excretion of K+ (Rattus norvegicus [23]): 0.31 m equiv
Mean excretion of K+ (Rattus norvegicus [24]): 0.31 m equiv
T/C 1.2 [25]: 6.6
T/C 1 [26]: 2.29
Mean urine volume (Rattus norvegicus [27]): 10.39 mL

CN(C)CC(c1ccccc1)c1nnc2n1-c1ccc(Br)cc1C(c1ccccc1)=NC2 (centres undefined)
Mean urine volume (Rattus norvegicus [2]): 5.1 mL
Mean urine volume (Rattus norvegicus [3]): 7.74 mL
Mean urine volume (Rattus norvegicus [4]): 3.4 mL
Mean urine volume (Rattus norvegicus [5]): 4.29 mL
Mean urine volume (Rattus norvegicus [6]): 3.59 mL
Mean excretion of K+ (Rattus norvegicus [7]): 0.17 m equiv
Mean excretion of K+ (Rattus norvegicus [8]): 0.15 m equiv
Mean excretion of K+ (Rattus norvegicus [9]): 0.17 m equiv
Mean excretion of K+ (Rattus norvegicus [10]): 0.17 m equiv
Mean excretion of Na+ (Rattus norvegicus [11]): 0.63 m equiv
Mean excretion of Na+ (Rattus norvegicus [12]): 0.64 m equiv
Mean excretion of Na+ (Rattus norvegicus [13]): 0.74 m equiv
Mean excretion of Na+ (Rattus norvegicus [14]): 1.16 m equiv
Mean excretion of Na+ (Rattus norvegicus [15]): 0.53 m equiv
Mean excretion of Na+ (Rattus norvegicus [16]): 1.18 m equiv
Mean excretion of Cl- (Rattus norvegicus [17]): 0.62 m equiv
Mean excretion of Cl- (Rattus norvegicus [18]): 0.78 m equiv
Mean excretion of Cl- (Rattus norvegicus [19]): 1.01 m equiv
Mean excretion of Cl- (Rattus norvegicus [20]): 1.16 m equiv
Mean excretion of Cl- (Rattus norvegicus [21]): 0.6 m equiv
Mean excretion of Cl- (Rattus norvegicus [22]): 0.72 m equiv
Mean excretion of K+ (Rattus norvegicus [23]): 0.21 m equiv
Mean excretion of K+ (Rattus norvegicus [24]): 0.24 m equiv
T/C 1.2 [28]: 4.73
T/C 1 [29]: 2.17
Mean urine volume (Rattus norvegicus [27]): 8.5 mL

C=C(c1ccccc1)c1nnc2n1-c1ccc(Cl)cc1C(c1ccccc1)=NC2
T/C 1 [30]: 0.76
